Rows were chosen to be rich in hits. Some 1.9% of all compounds tested hit in one or more screens of this group.
LYP act: activators of human LYP (PTPN22) phosphatase; recombinant LYP, DiFMUP fluorescence; 0 = plate median, 100 = signal doubled; activation, % at 2 µM; 0.11% of 96,000 active;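 active = activation at 2 µM above a set limit, the mean plus 5 SD, cut at about 37% in these data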
EphB4 antag: antagonists of human EphB4-ephrin-B2 interaction | P54760 | EphB4 LBD / TNYL-RAW-Alexa532 peptide, fluorescence polarization | inhibition, % at 7 µM | 0.15% of 97,000 active;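 active = inhibition above the screen-wide mean inhibition plus 3 SD, cut at about 15% in these data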;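 note: 0% = DMSO wells and 100% = excess unlabeled TNYL-RAW peptide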
Target sequence (P54760 whole entry, looked up, the tested form may be a part): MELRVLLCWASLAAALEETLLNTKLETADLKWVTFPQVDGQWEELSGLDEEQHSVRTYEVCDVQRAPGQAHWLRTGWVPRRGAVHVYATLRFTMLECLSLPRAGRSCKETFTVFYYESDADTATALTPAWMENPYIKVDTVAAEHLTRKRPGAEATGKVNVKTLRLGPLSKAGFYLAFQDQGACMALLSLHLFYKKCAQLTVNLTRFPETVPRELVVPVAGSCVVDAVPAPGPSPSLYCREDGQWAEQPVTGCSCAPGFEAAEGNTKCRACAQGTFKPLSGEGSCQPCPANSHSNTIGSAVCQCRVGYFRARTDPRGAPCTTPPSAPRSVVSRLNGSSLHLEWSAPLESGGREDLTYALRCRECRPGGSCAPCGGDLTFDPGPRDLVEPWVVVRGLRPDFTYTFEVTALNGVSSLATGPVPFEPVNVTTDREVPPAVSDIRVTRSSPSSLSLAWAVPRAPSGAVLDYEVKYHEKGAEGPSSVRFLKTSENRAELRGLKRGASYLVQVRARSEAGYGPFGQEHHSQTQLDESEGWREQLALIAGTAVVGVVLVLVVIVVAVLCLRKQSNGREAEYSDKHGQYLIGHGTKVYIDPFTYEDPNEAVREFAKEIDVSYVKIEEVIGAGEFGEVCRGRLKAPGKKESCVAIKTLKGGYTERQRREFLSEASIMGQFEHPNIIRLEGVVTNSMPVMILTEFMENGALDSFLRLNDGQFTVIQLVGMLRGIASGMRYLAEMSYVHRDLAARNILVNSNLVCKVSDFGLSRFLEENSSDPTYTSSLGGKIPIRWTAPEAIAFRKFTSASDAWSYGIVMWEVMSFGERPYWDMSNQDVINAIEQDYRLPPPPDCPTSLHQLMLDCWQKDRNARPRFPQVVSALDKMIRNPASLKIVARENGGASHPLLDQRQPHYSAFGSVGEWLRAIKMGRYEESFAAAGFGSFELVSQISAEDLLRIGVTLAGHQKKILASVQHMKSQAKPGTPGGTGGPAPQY
HIV Rev-RRE inh: HIV Rev-RRE protein-RNA interaction inhibition. AID 704. 0.79% of 97,000 active. Rev peptide-RRE RNA binding, FRET. inhibition, % at 8 µM. P05866;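 active = inhibition above the screen-wide mean plus 3 SD, cut at about 35% in these data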;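 note: 0% = median DMSO wells and 100% = median Neomycin B control wells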
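assay system = Cy5-tagged RRE RNA duplex with fluorescein-tagged Rev peptide | incubation = 5 + 15 min at 25 °C | also added = labelled Rev peptide | measure = % inhibition of FRET ratio versus controls | benchmarks = DMSO wells as 0% and neomycin B wells as 100% inhibition | measured by = FRET fluorescence readout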
PTPN22 inh 2: inhibitors of human LYP (PTPN22) phosphatase | recombinant LYP catalytic domain, DiFMUP fluorescence | AID 640 | inhibition, % at 2 µM | 0.21% of 96,000 active;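 active = inhibition at 2 µM at or above a set limit, the screen mean plus 3 SD, cut at about 24% in these data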;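 note: 0% = DMSO with enzyme and 100% = enzyme fully blocked by orthovanadate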
FAK inh: inhibitors of human focal adhesion kinase; Q05397; biochemical FAK kinase activity assay; inhibition, %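 (tested at 7 µM)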; 0.84% of 97,000 active; AID 727; in the data active = inhibition above about 19%;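 note: 0% = DMSO and 100% = reference compound high control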
An asterisk follows results filed as active; [ ] = another dose, or the depositor's remark.

SMILES	LYP act	EphB4 antag	HIV Rev-RRE inh	PTPN22 inh 2	FAK inh
Cc1ccc(O)c(C(=O)c2cc(C#N)c(=O)n(CC3CCCO3)c2)c1 (configuration not stated)	3.1	0.1	6.2	3.1	-0.6
COc1ccc(N=C2NC(=O)S/C2=C\c2ccc(N(C)C)cc2)cc1	-5.2	9.5	116.7*[fluorescence artefact?]	2.5	-3.3
COc1ccc(O)c(C(=O)c2cc(C#N)c(=O)n(-c3c(C)n(C)n(-c4ccccc4)c3=O)c2)c1	-6.2	-6.8	91.8*[fluorescence artefact?]	5.6	-3.3
CCC(=O)NCc1cc(-c2nn(C)c(=O)c3ccccc23)ccc1C	-0.7	3.3	8.1	3.0	-0.4
CCOC(=O)c1c(C)c(C(=O)NCC2CCCO2)c(C)n1C (configuration not stated)	-0.3	-2.9	5.8	-4.0	-1.4
c1cc2c3c(cccc3c1)C(N1CCN(C3=Nc4cccc5cccc3c45)CC1)=N2	-15.2	-3.7	40.0*	10.8	13.8
S=C(Nc1ccc(N2CCOCC2)cc1)Nc1ccc2nc(-c3ccco3)c(-c3ccco3)nc2c1	-7.7	2.2	103.6*[fluorescence artefact?]	9.5	3.8
c1ccc(CC2CCN(C3=Nc4cccc5cccc3c45)CC2)cc1	15.7	-2.1	42.1*	-16.3	2.4
CCCc1cc(SCC(=O)Nc2c(C)n(C)n(-c3ccccc3)c2=O)n2c(nc3ccccc32)c1C#N	-17.4	0.7	40.8*	18.2	-2.6
CNc1ccc(Br)cc(C(=O)/C=C/c2cccc(OC)c2OC)c1=O	-9.3	2.1	65.2*	8.8	0.7
O=C(CSc1nc2ccccc2o1)Nc1ccc(N2CCOCC2)cc1	3.6	-4.2	1.6	-6.9	4.3
CCOC(=O)CC(=O)CSc1nc2c(C)c(C)ccc2cc1C	-27.3	-2.9	5.6	24.2*	0.5
COc1cc2c3nnc(-c4ccc(F)cc4)c-3cn(Cc3ccccc3)c2cc1OC	6.2	2.6	26.6	-7.2	-1.3
O=C(OCC(=O)N1CCc2ccccc21)c1ccc(Cl)nc1	2.4	7.1	2.3	-0.3	-7.4
COc1ccccc1/C=C/C(=O)c1cc(Br)ccc1OC(=O)c1ccco1	26.5	1.4	9.5	-29.7	1.4
CCN(CC)c1ccc(/C=C(/C#N)c2nc3ccccc3[nH]2)c(OC(C)C)c1	-4.0	10.9	135.8*[fluorescence artefact?]	1.6	7.5
O=C(COC(=O)c1ccc(Br)o1)Nc1cccc(S(=O)(=O)N2CCCCCC2)c1	3.4	0.8	14.7	-0.5	-1.0
COC(=O)c1c(NC(=O)CN2CCC(C)CC2)c2c(C)cccc2n1C	1.6	5.1	3.9	-3.8	7.7
O=C(NCc1ccccc1)c1ccc2nccnc2c1	-4.4	0.4	6.8	4.7	3.9
CCNc1ccc(Br)cc(C(=O)/C=C/c2ccccc2Cl)c1=O	-14.8	0.5	76.8*[fluorescence artefact?]	14.3	-0.5
Cc1cccc(C)c1NC(=O)c1cc2c(=O)c3ccccc3oc2nc1C(F)(F)F	-6.5	-1.9	16.9	10.3	1.3
Cc1ccc2oc3nc(C)c(C(=O)Nc4cccc(C(F)(F)F)c4)cc3c(=O)c2c1	-28.5	1.2	17.7	30.6*	-2.9
Cc1nc2ccccn2c1/C(O)=C1\C(=O)C(=O)N(CCCN(C)C)C1c1ccc(F)cc1 (configuration not stated)	0.2	-1.4	11.6	-1.3	2.6
O=C(Cc1ccccc1)N/N=C/c1ccc(OCC(=O)Nc2ccccc2)cc1	-6.1	-1.3	8.9	9.1	16.0
NC(=O)c1sc2nc3c(c(-c4ccc(Cl)cc4)c2c1N)CCCC3	-7.0	2.0	10.4	4.7	-3.8
SMILES	LYP act	EphB4 antag	HIV Rev-RRE inh	PTPN22 inh 2	FAK inh
C=CCNC(=S)NNC(=O)c1cccn(Cc2ccc(Cl)cc2Cl)c1=O	-47.3	-3.5	-0.7	48.6*	-0.6
CC(=O)N1CCN(c2ccc(Oc3nnnn3-c3ccccc3)cc2)CC1	-6.4	0.4	5.9	3.8	-0.1
COc1cc(C)c(CNc2ccc(OC)c(OC)c2)cc1C	7.3	-1.8	39.5*	-8.0	12.2
O=S(=O)(Nc1nc(-c2sccc2Cl)cs1)c1cc(Cl)ccc1Cl	-24.0	5.8	4.4	26.4*	8.6
Cc1ccccc1C1C(C#N)=C2NC(=O)c3c(sc4c3CCCCC4)N2C2=C1C(=O)CC(C)(C)C2 (configuration not stated)	0.6	0.4	39.5*	1.8	-10.7
O=S(=O)(NCc1cccnc1)c1cc(Cl)ccc1Cl	0.7	-7.9	4.9	-0.9	-0.3
COc1cc(/C=C/C(=O)c2c(O)cc(C)oc2=O)cc(OC)c1O	10.7	-8.6	38.3*	-15.1	-2.3
Cc1ccc(O)c(C(=O)c2cc(C#N)c(=O)n(-c3c(C)n(C)n(-c4ccccc4)c3=O)c2)c1	8.2	2.0	79.4*	-6.0	0.8
CCCC(=O)Nc1ccccc1-c1nnc(SC)[nH]c1=O	0.6	11.9	11.1	-3.4	-1.8
Cc1ccc(-c2nn(CC(=O)NCc3cc(-c4nn(C)c(=O)c5ccccc45)ccc3C)c(=O)c3ccccc23)cc1	-24.5	-0.4	4.8	24.9*	-0.3
O=C1c2ccccc2C(=O)N1Cc1ccco1	19.1	-6.3	4.2	-17.3	0.6
CCc1cccc(NC(=O)Cn2c(=O)oc3cc(S(=O)(=O)N4CCOCC4)ccc32)c1	-7.3	-0.9	1.8	6.5	-6.3
COc1ccc(/C=C/C(=O)c2c(O)cc(C)oc2=O)c(OC)c1	-5.9	5.0	89.5*[fluorescence artefact?]	8.2	4.1
CN1/C(=C\C=Nc2ccc3ccccc3c2)C(C)(C)c2ccccc21	6.0	-0.7	62.9*	-1.9	-2.1
CCNC(=S)NNC(=O)c1cccn(Cc2ccc(Cl)cc2Cl)c1=O	-59.0	1.4	-1.1	60.1*	4.3
CCN1C(=O)/C(=C/C=C2/SCCN2C)SC1=S	-7.5	2.7	129.2*[fluorescence artefact?]	9.9	-0.3
Cc1ccc(/C=C/C2=Cc3c(sc(NC(=O)CSc4n[nH]c(N)n4)c3C#N)C(C)(C)C2)o1	-6.4	0.2	47.4*	3.4	13.0
CC(=O)Nc1ccc(OCC=C(Cl)Cl)cc1	-5.3	16.2*	10.7	10.9	6.2
Cc1c(-n2cc(C(=O)c3cc(Cl)ccc3O)cc(C#N)c2=O)c(=O)n(-c2ccccc2)n1C	14.6	10.7	82.7*[fluorescence artefact?]	-12.3	-1.1
COC(=O)c1c(NC(=O)CSc2n[nH]c(N)n2)sc(C)c1C	-0.5	-4.5	2.7	0.1	0.0
COc1ccc(OC)c(S(=O)(=O)NCc2ccccc2)c1	-2.1	-7.7	2.8	1.7	-3.3
O=C(CC1Nc2ccccc2NC1=O)c1ccccc1 (configuration not stated)	-0.9	12.5	73.3*	-0.2	4.3
Cc1c(-n2cc(C(=O)c3cc(Br)ccc3O)cc(C#N)c2=O)c(=O)n(-c2ccccc2)n1C	-11.2	2.5	74.3*[fluorescence artefact?]	8.9	1.5
CCNc1ccccc(C(=O)/C=C/c2ccc3c(c2)OCO3)c1=O	30.5	-2.5	54.6*	-29.6	1.1
Cn1cc(Cl)c(C(=O)OCC(=O)Nc2ccccc2)n1	1.5	15.5*	2.7	-2.8	-2.5
CN1C(=O)C2(OCC(COc3ccc(Cl)cc3)O2)c2ccccc21 (configuration not stated)	5.1	-4.4	4.6	-3.7	2.4
